The source made the active and inactive calls. The calls are words filed in the database; no cut-off is given here.
Key:
[1] = biological target: T1, Tyrosine-protein phosphatase non-receptor type 1 (Homo sapiens) (UniProt P18031); test: Inhibition of human recombinant GST-tagged PTP1B assessed as conversion of para-nitrophenyl phosphate to para-nitrophenol at 10^-6 M after 10 mins by microplate spectrophotometer analysis
T1 sequence (whole entry): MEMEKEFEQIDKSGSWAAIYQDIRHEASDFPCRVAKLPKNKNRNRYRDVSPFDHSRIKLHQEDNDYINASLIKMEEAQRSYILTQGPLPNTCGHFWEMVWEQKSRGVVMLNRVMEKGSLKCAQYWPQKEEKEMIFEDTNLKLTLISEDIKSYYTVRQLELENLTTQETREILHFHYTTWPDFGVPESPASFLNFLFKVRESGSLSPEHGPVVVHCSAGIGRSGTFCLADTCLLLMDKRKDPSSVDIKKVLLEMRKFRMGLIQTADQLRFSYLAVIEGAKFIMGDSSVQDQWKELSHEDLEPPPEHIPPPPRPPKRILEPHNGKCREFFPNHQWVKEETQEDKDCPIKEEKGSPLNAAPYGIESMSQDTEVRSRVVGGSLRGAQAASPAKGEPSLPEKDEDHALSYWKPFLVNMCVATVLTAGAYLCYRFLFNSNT

[2] = tested on: HCT-8; test: Cytotoxicity against human HCT8 cells at 10^-6 M after 96 hrs by MTT assay; assay type: functional, cell-based
[3] = tested on: Human immunodeficiency virus 1; test: Antiviral activity against HIV1 harboring vesicular stomatitis virus glycoprotein infected in human 293T cells assessed as inhibition of viral replication at 10 uM after 48 hrs by luciferase activity based luminometer analysis; assay type: functional, organism-based
[4] = tested on: Liver microsomes; test: Antioxidant activity against Fe2+-cystine-induced lipid peroxidation in rat liver microsomes at 10^-6 M after 15 mins by thiobarbituric acid method; assay type: functional; conditions: Microsome
[5] = tested on: Aorta; test: Vasorelaxant activity in Sprague-Dawley rat […] thoracic aorta assessed as inhibition of phenylephrine-induced vasoconstriction at 10^-6 M relative to control; assay type: functional; parameters: scale not given: the % may be the effect or the level left
How it was run: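 Read-out was percent relaxation of phenylephrine-precontracted vessels. Verapamil served as the positive control at the same test concentration.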

[6] = tested on: BGC-823; test: Cytotoxicity against human BGC823 cells at 10^-6 M after 96 hrs by MTT assay; assay type: functional, cell-based
[7] = tested on: KETR3; test: Cytotoxicity against human Ketr3 cells at 10^-6 M after 96 hrs by MTT assay; assay type: functional, cell-based
[8] = tested on: A549; test: Cytotoxicity against human A549 cells at 10^-6 M after 96 hrs by MTT assay; assay type: functional, cell-based
[9] = tested on: Bel-7402; test: Cytotoxicity against human Bel7402 cells at 10^-6 M after 96 hrs by MTT assay; assay type: functional, cell-based
[10] = tested on: MCF7; test: Cytotoxicity against human MCF7 cells at 10^-6 M after 96 hrs by MTT assay; assay type: functional, cell-based
[11] = tested on: Human immunodeficiency virus 1; test: Antiviral activity against HIV1 harboring vesicular stomatitis virus glycoprotein infected in human 293T cells assessed as inhibition of viral replication after 48 hrs by luciferase activity based luminometer analysis; assay type: functional, organism-based; conditions: Human immunodeficiency virus 1, HEK-293T

Structure (SMILES) | inhibition [1] | Activity [2] | Activity [3] | Activity [4] | Activity [5] | Activity [6] | Activity [7] | Activity [8] | Activity [9] | Activity [10] | IC50 [11]
CC(=O)O[C@@H]1[C@@H]2[C@H]3O[C@]3(C)CC[C@H]3[C@H](/C=C(\C)C(=O)[C@@]2(O)C[C@@H]1C)C3(C)C | inactive | inactive | inactive | inactive | <30% | inactive | inactive | inactive | inactive | inactive | –
C/C1=C\[C@H]2[C@@H](OC(=O)/C=C/c3ccccc3)[C@@H](C)C[C@]2(O)C(=O)/C(C)=C/[C@H]2[C@H](CC1)C2(C)C | inactive | inactive | inactive | inactive | <30% | inactive | inactive | inactive | inactive | inactive | –
C/C1=C\[C@H]2[C@H](CC[C@@]3(C)O[C@@H]3[C@H]3[C@@H](OC(=O)c4ccccc4)[C@@H](C)C[C@]3(OC(=O)c3ccccc3)C1=O)C2(C)C | inactive | inactive | inactive | inactive | <30% | inactive | inactive | inactive | inactive | inactive | –
C/C1=C/C[C@H]2[C@H](/C=C(\C)C(=O)[C@@]3(OC(=O)/C=C/c4ccccc4)C[C@H](C)[C@@H]4OC(C)(C)O[C@@H]1[C@@H]43)C2(C)C | inactive | inactive | – | inactive | <30% | inactive | inactive | inactive | inactive | inactive | –
C/C1=C\[C@H]2[C@@H](O)[C@@H](C)C[C@]2(OC(=O)/C=C/c2ccccc2)C(=O)/C(C)=C/[C@H]2[C@H](CC1)C2(C)C | inactive | inactive | – | inactive | <30% | inactive | inactive | inactive | inactive | inactive | 8.2 µM
CC(=O)O[C@]12C[C@H](C)[C@H](O)[C@@H]1[C@H]1O[C@]1(C)CC[C@H]1[C@H](/C=C(\C)C2=O)C1(C)C | inactive | inactive | inactive | inactive | <30% | inactive | inactive | inactive | inactive | inactive | –
CC(=O)O[C@@H]1[C@H]2[C@@H](O)/C(C)=C\C[C@H]3[C@H](/C=C(\C)C(=O)[C@@]2(OC(=O)c2ccccc2)C[C@@H]1C)C3(C)C | inactive | inactive | inactive | inactive | 48% | inactive | inactive | inactive | inactive | inactive | –
C/C1=C/C[C@H]2[C@@H](/C=C(\C)C(=O)[C@@]3(O)C[C@H](C)[C@H](OC(=O)/C=C/c4ccccc4)[C@H]3[C@H]1O)C2(C)C | inactive | inactive | inactive | inactive | <30% | inactive | inactive | inactive | inactive | inactive | –
COc1ccc(CCN(C)CCCC(C#N)(c2ccc(OC)c(OC)c2)C(C)C)cc1OC (configuration not stated) [VERAPAMIL] | – | – | – | – | 44% | – | – | – | – | – | –
C/C1=C\[C@H]2[C@@H](O)[C@@H](C)C[C@]2(OC(=O)c2ccccc2)C(=O)/C(C)=C/[C@H]2[C@H](CC1)C2(C)C | inactive | inactive | inactive | inactive | 42% | inactive | inactive | inactive | inactive | inactive | –
C=C1CC[C@H]2[C@H](/C=C(\C)C(=O)[C@@]3(OC(=O)/C=C/c4ccccc4)C[C@H](C)[C@H](O)[C@@H]3[C@H]1O)C2(C)C | inactive | inactive | inactive | inactive | <30% | inactive | inactive | inactive | inactive | inactive | –
C/C1=C/C[C@H]2[C@H](/C=C(\C)C(=O)[C@@]3(O)C[C@H](C)[C@H](O)[C@@H]3[C@H]1OC(=O)/C=C/c1ccccc1)C2(C)C | inactive | inactive | inactive | inactive | <30% | inactive | inactive | inactive | inactive | inactive | –
CC(=O)O[C@@H]1[C@@H]2[C@H]3O[C@]3(C)CC[C@H]3[C@H](/C=C(\C)C(=O)[C@@]2(OC(C)=O)C[C@@H]1C)C3(C)C | inactive | inactive | inactive | inactive | <30% | inactive | inactive | inactive | inactive | inactive | –
CC(=O)O[C@@H]1[C@@H]2[C@H]3O[C@]3(C)CC[C@H]3[C@H](/C=C(\C)C(=O)[C@@]2(OC(=O)c2ccccc2)C[C@@H]1C)C3(C)C | inactive | inactive | inactive | inactive | 41% | inactive | inactive | inactive | inactive | inactive | –
CC(=O)O[C@H]1[C@@H](C)C[C@]2(OC(C)=O)C(=O)/C(C)=C/[C@H]3[C@H](CC/C(C)=C/[C@@H]12)C3(C)C | inactive | inactive | inactive | inactive | <30% | inactive | inactive | inactive | inactive | inactive | –
C/C1=C\[C@H]2[C@H](CC[C@@]3(C)O[C@@H]3[C@H]3[C@@H](OC(=O)/C=C/c4ccccc4)[C@@H](C)C[C@]3(O)C1=O)C2(C)C | inactive | inactive | inactive | inactive | <30% | inactive | inactive | inactive | inactive | inactive | –
C/C1=C\[C@H]2[C@H](CC[C@@]3(C)O[C@@H]3[C@H]3[C@@H](OC(=O)c4ccccc4)[C@@H](C)C[C@]3(O)C1=O)C2(C)C | inactive | inactive | inactive | inactive | 48% | inactive | inactive | inactive | inactive | inactive | –
C/C1=C/C[C@H]2[C@@H](/C=C(\C)C(=O)[C@@]3(OC(=O)c4ccccc4)C[C@H](C)[C@H](O)[C@@H]3[C@@H]1O)C2(C)C | – | – | inactive | – | 53% | – | – | – | – | – | –
CC(=O)O[C@H]1/C(C)=C\C[C@H]2[C@H](/C=C(\C)C(=O)[C@@]3(OC(=O)c4ccccc4)C[C@H](C)[C@H](O)[C@H]13)C2(C)C | inactive | inactive | inactive | inactive | 50% | inactive | inactive | inactive | inactive | inactive | –

Reference: ChEMBL document CHEMBL1800058, “Lathyrane diterpenoids from the roots of Euphorbia micractina and their biological activities” (J Nat Prod, 2011)
